Here are results for 1 molecule from ChEMBL document CHEMBL2146365, “Design and synthesis of EGFR dimerization inhibitors and evaluation of their potential in the treatment of psoriasis” (Bioorg Med Chem, 2012).

Activity calls are given as the source filed them. The calls are words filed in the database; no cut-off is given here.

Assay [1] concerns the target Epidermal growth factor receptor (Homo sapiens) (UniProt P00533). The assay is described as follows: Inhibition of EGFR-mediated ERK1 phosphorylation in HPV-16 transformed human CCD-1106 cells at 116.8 uM after 30 mins by densitometric analysis. It is filed as cell-based. The essentials:
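CCD-1106 cells were treated with compound for 30 min at 37 °C, then stimulated with EGF. Lysates were separated by SDS-PAGE, blotted to nitrocellulose and blocked in 3% BSA/NaTT. Blots were probed with p-ERK (E-4) or p-p38 (D-8) antibodies, detected by ECL and quantified by densitometry.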

Assay [2] has the same target. In words: Inhibition of phosphorylated EGFR dimerization in HPV-16 transformed human CCD-1106 cells at 126.7 uM after 30 mins by densitometric analysis. It is filed as cell-based. The essentials:
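CCD-1106 cells were exposed to compounds for 30 min at 37 °C, then stimulated with EGF 50 ng/mL for 10 min. They were cross-linked with 2 mM BS3 for 30 min at room temperature and quenched with Tris (pH 7.5). Lysates were run on SDS-PAGE and immunoblotted for phospho-EGFR (Tyr1173) and total EGFR. The ~340 kDa dimer band was quantified by densitometry against the no-inhibitor control.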

The subject of assay [3] is HaCaT. In words: Induction of apoptosis in human HaCaT cells assessed as activation of caspase 3/7 at 56 to 446 uM after 12 hrs. It is filed as functional, cell-based. The essentials:
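HaCaT cells were seeded at 10,000 cells/0.2 ml/well, attached overnight and exposed to compound (56–446 µM) for 12 h. Caspase-3/7 activity was measured with the Apo-ONE homogeneous kit, fluorescence 499/521 nm, in triplicate, with medium-only background wells. MTT viability was run in parallel. Results are means of two experiments, t-test against control.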

For assay [4], the system named is HaCaT. In words: Induction of apoptosis in human HaCaT cells assessed as viable cells at 111.6 uM after 9 hrs by AnnexinV-FITC/propidium iodide based FACS flow cytometry. It is filed as functional. The note with it: read-out: Activity. The method, boiled down:
(§1)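 HaCaT cells at 10^6 cells/ml were attached overnight and exposed to vehicle, 111.6, 223.2 or 446 µM for 9 h. Cells were then trypsinized, washed in ice-cold PBS and stained with Annexin V-FITC/PI. FACScan analysis used FL1/FL2, 10,000 events per sample, scatter gating, and quadrants set with single-stain controls. Runs were in triplicate and results are means of two experiments.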
(In flow cytometry, cells or beads pass a laser one at a time.)

Assay [5] relates to HaCaT. In words: Induction of apoptosis in human HaCaT cells assessed as viable cells at 446 uM after 9 hrs by AnnexinV-FITC/propidium iodide based FACS flow cytometry. The format is functional. The settings on record: read-out: Activity. The method, boiled down: as §1
The subject of assay [6] is HaCaT. In words: Induction of apoptosis in human HaCaT cells after 12 hrs by electron microscopy. It is filed as functional, cell-based.
A short description of assay [7]: Growth inhibition of human NHEK cells after 72 hrs by neutral red uptake assay. It is filed as functional. The essentials: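 Neutral red uptake assay over 72 h. Cells were seeded at 10,000 cells/well and attached overnight, then exposed to eight concentrations with six replicates (DMSO <1%). CCD-1106 were grown in keratinocyte SFM with supplements. HaCaT were grown in DMEM with 10% FBS and 2 mM L-glutamine. NHEK (pooled adult) were grown in keratinocyte growth medium with supplement. Values are means, n = 6, against the untreated control.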

Assay [8] relates to HaCaT. The assay is described as follows: Induction of apoptosis in human HaCaT cells assessed as early phase apoptotic cells at 223.2 uM after 9 hrs by AnnexinV-FITC/propidium iodide based FACS flow cytometry. The format is functional. The method, boiled down: as §1
Another assay relates to THP-1. The assay is described as follows: Growth inhibition of human THP1 cells after 72 hrs by Cell Titer 96 aqueous one solution assay. The format is functional. The essentials: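 Cells were grown in RPMI with 10% FBS, 2 mM L-glutamine and penicillin/streptomycin. They were seeded at 10,000 cells/well in round-bottom plates and exposed to compounds for 72 h (eight concentrations, six replicates). Cell Titer 96 AQueous One reagent was then added for 3 h at 37 °C and absorbance was read at 492 nm. Values are means, n = 6.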

Assay [9] deals with HaCaT. In words: Cytotoxicity against human HaCaT cells assessed as LDH release after 6 hrs by CYTOX-96 assay. It is filed as functional. The note with it: read-out: LD50 (the source's name). The method, boiled down: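 LDH release was read with the CytoTox 96 kit following the kit protocol after 6 or 24 h drug exposure. Cells were seeded at 10,000/well and attached overnight. Eight concentrations were run with six in-plate replicates; DMSO was <1% in all wells, with medium-only blanks. LD₅₀ is reported as mean ± S.E.M., n = 6. CCD-1106 were grown in supplemented keratinocyte SFM; HaCaT in DMEM/10% FBS.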

Assay [10] has as its system HaCaT. The assay is described as follows: Cytotoxicity against human HaCaT cells assessed as cell viability after 24 hrs by MTT assay. The format is functional. The settings on record: read-out: LD50 (the source's name). The method, boiled down: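 Cells were plated at 10,000/well, attached overnight, and exposed 6 or 24 h to eight drug concentrations with six in-plate replicates (DMSO <1%). MTT (0.5 mg/ml in PBS) was added for 2 h at 37 °C, then dissolved in 90% isopropanol/10% DMSO, and A590 was read. Values were corrected against untreated controls. LD₅₀ is reported as mean ± S.E.M., n = 3.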
For orientation: Tetrazolium assays rely on reduction of a dye to a coloured formazan, in cell work by metabolically active cells.

Sequence of Epidermal growth factor receptor (Homo sapiens) (P00533 whole entry): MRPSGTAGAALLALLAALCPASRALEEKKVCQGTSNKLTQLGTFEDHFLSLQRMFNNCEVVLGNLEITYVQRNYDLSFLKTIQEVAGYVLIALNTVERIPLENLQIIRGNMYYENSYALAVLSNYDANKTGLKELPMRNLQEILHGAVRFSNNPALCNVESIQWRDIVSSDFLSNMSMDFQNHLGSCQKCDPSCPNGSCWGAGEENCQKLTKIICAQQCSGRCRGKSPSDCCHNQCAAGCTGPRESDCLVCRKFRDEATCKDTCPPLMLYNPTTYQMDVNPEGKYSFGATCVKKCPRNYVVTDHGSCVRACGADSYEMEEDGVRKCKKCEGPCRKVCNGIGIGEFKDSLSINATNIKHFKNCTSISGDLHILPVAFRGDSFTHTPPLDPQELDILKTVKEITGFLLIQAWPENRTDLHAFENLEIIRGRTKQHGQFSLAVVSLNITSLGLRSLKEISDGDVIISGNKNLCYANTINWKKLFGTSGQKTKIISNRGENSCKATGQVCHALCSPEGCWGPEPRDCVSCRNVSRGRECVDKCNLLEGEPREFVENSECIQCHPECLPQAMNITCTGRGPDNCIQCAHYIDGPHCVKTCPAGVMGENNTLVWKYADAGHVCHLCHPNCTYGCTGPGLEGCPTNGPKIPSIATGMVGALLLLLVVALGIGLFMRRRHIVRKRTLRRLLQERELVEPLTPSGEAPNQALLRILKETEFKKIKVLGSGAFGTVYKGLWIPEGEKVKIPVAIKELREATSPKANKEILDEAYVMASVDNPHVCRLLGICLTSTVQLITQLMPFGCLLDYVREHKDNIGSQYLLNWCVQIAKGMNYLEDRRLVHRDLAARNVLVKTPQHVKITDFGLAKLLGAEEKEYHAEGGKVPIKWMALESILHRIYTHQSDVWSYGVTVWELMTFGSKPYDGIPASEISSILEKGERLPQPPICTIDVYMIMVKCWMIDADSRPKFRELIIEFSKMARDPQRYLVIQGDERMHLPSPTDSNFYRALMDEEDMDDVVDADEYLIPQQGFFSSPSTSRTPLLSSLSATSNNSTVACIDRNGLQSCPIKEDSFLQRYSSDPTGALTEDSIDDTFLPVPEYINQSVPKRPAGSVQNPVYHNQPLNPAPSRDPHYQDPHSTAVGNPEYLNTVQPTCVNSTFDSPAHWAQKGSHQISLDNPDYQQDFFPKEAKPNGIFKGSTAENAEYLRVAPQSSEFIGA

As to `CCOc1cc(/C=N\Nc2nc3c(c(=O)n(C)c(=O)n3C)n2Cc2ccccc2)ccc1O`, the inhibition in [1] was 39%; in [2], 37%. For the same molecule, the outcome in the assay with HaCaT [3] and in the assay on HaCaT [6] was Active. Besides, the viability at 111.6 µM with HaCaT [4] was determined as 82%. Also, in the assay with HaCaT [5], the viability at 446 µM came to 61%. Also, the GI50 in [7] is 54 µM; with THP-1 (THP-1, 72 h) it was 36 µM. Further, the Activity in the assay with HaCaT [8] amounted to 17%. For the same molecule, the “growth inhibition (GI)” value in the assay with THP-1 was “Dose-dependent effect”. Also, the CC50 with HaCaT [9] and with HaCaT [10] was 446 µM throughout.

Usually inhibition stands for how much of the control response was suppressed. A lower inhibition goes with little suppression. Usually GI50 stands for the concentration giving 50% growth inhibition.
